Reference: ChEMBL document CHEMBL3046106, “Synthesis and herbicidal activity of diphenyl ether derivatives containing unsaturated carboxylates” (J Agric Food Chem, 2011)

Assays:
Format in all cases: functional
Abutilon theophrasti [1] = assay: Herbicidal activity against Abutilon theophrasti (velvetleaf) at 30 g/hm2 postemergent application after 2 weeks
Outline: (§1)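 Seedlings grown 14 days in the greenhouse; plants uniform in size and stage were chosen. Test compound in acetone sprayed post-emergence at a carrier volume equivalent to 187 L/ha. Plants returned to the greenhouse and watered; untreated plants served as control. Each species scored visually two weeks after application on a 0–100 scale (0 no activity, 100 total control).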

Abutilon theophrasti [2] = assay: Herbicidal activity against Abutilon theophrasti (velvetleaf) at 120 g/hm2 postemergent application after 2 weeks; outline: as §1
Abutilon theophrasti [3] = assay: Herbicidal activity against Abutilon theophrasti (velvetleaf) at 480 g/hm2 postemergent application after 2 weeks; outline: as §1
Digitaria sanguinalis [4] = assay: Herbicidal activity against Digitaria sanguinalis (hairy crabgrass) at 120 g/hm2 postemergent application after 2 weeks; outline: as §1
Digitaria sanguinalis [5] = assay: Herbicidal activity against Digitaria sanguinalis (hairy crabgrass) at 30 g/hm2 postemergent application after 2 weeks; outline: as §1
Digitaria sanguinalis [6] = assay: Herbicidal activity against Digitaria sanguinalis (hairy crabgrass) at 480 g/hm2 postemergent application after 2 weeks; outline: as §1
Echinochloa crus-galli [7] = assay: Herbicidal activity against Echinochloa crus-galli (barnyard grass) at 30 g/hm2 postemergent application after 2 weeks; outline: as §1
Echinochloa crus-galli [8] = assay: Herbicidal activity against Echinochloa crus-galli (barnyard grass) at 120 g/hm2 postemergent application after 2 weeks; outline: as §1
Echinochloa crus-galli [9] = assay: Herbicidal activity against Echinochloa crus-galli (barnyard grass) at 480 g/hm2 postemergent application after 2 weeks; outline: as §1
Abutilon theophrasti [10] = assay: Herbicidal activity against Abutilon theophrasti (velvetleaf) at 200 g/hm2 postemergent application after 2 weeks; outline: as §1
Abutilon theophrasti [11] = assay: Herbicidal activity against Abutilon theophrasti (velvetleaf) at 1000 g/hm2 postemergent application after 2 weeks; outline: as §1
Digitaria sanguinalis [12] = assay: Herbicidal activity against Digitaria sanguinalis (hairy crabgrass) at 200 g/hm2 postemergent application after 2 weeks; outline: as §1
Digitaria sanguinalis [13] = assay: Herbicidal activity against Digitaria sanguinalis (hairy crabgrass) at 1000 g/hm2 postemergent application after 2 weeks; outline: as §1
Echinochloa crus-galli [14] = assay: Herbicidal activity against Echinochloa crus-galli (barnyard grass) at 200 g/hm2 postemergent application after 2 weeks; outline: as §1
Echinochloa crus-galli [15] = assay: Herbicidal activity against Echinochloa crus-galli (barnyard grass) at 1000 g/hm2 postemergent application after 2 weeks; outline: as §1
Abutilon theophrasti [16] = assay: Herbicidal activity against Abutilon theophrasti (velvetleaf) at 40 g/hm2 postemergent application after 2 weeks; outline: as §1
Digitaria sanguinalis [17] = assay: Herbicidal activity against Digitaria sanguinalis (hairy crabgrass) at 40 g/hm2 postemergent application after 2 weeks; outline: as §1
Echinochloa crus-galli [18] = assay: Herbicidal activity against Echinochloa crus-galli (barnyard grass) at 40 g/hm2 postemergent application after 2 weeks; outline: as §1

Structure (SMILES)	Activity (Abutilon theophrasti [1])	Activity (Abutilon theophrasti [2])	Activity (Abutilon theophrasti [3])	Activity (Digitaria sanguinalis [4])	Activity (Digitaria sanguinalis [5])	Activity (Digitaria sanguinalis [6])	Activity (Echinochloa crus-galli [7])	Activity (Echinochloa crus-galli [8])	Activity (Echinochloa crus-galli [9])	Activity (Abutilon theophrasti [10])	Activity (Abutilon theophrasti [11])	Activity (Digitaria sanguinalis [12])	Activity (Digitaria sanguinalis [13])	Activity (Echinochloa crus-galli [14])	Activity (Echinochloa crus-galli [15])	Activity (Abutilon theophrasti [16])	Activity (Digitaria sanguinalis [17])	Activity (Echinochloa crus-galli [18])
CCCOC(=O)/C=C/COC(=O)c1cc(Oc2ccc(C(F)(F)F)cc2Cl)ccc1[N+](=O)[O-]	95%	100%	100%	80%	70%	90%	10%	40%	70%	–	–	–	–	–	–	–	–	–
CCC/C(=C\C(=O)OCC)OC(=O)c1cc(Oc2ccc(C(F)(F)F)cc2Cl)ccc1[N+](=O)[O-]	–	–	–	–	–	–	–	–	–	0%	0%	5%	15%	5%	35%	–	–	–
COC(=O)/C=C(\C)OC(=O)c1cc(Oc2ccc(C(F)(F)F)cc2Cl)ccc1[N+](=O)[O-]	–	–	–	–	–	–	–	–	–	75%	100%	80%	95%	50%	80%	25%	5%	15%
C=C(C(=O)OCC)C(C)OC(=O)c1cc(Oc2ccc(C(F)(F)F)cc2Cl)ccc1[N+](=O)[O-] (stereo not given)	–	–	–	–	–	–	–	–	–	50%	100%	70%	90%	20%	30%	5%	25%	10%
CCCCOC(=O)/C=C/COC(=O)c1cc(Oc2ccc(C(F)(F)F)cc2Cl)ccc1[N+](=O)[O-]	90%	90%	95%	80%	70%	85%	10%	20%	40%	–	–	–	–	–	–	–	–	–
C/C(=C\C(=O)OC(C)(C)C)OC(=O)c1cc(Oc2ccc(C(F)(F)F)cc2Cl)ccc1[N+](=O)[O-]	–	–	–	–	–	–	–	–	–	50%	75%	15%	40%	30%	45%	30%	5%	5%
CCOC(=O)/C=C(\C)OC(=O)c1cc(Oc2ccc(C(F)(F)F)cc2Cl)ccc1Cl	–	–	–	–	–	–	–	–	–	–	–	20%	25%	20%	95%	–	10%	0%
C=CCOC(=O)/C=C(\C)OC(=O)c1cc(Oc2ccc(C(F)(F)F)cc2Cl)ccc1[N+](=O)[O-]	–	–	–	–	–	–	–	–	–	0%	40%	5%	35%	5%	25%	–	–	–
C=C(C(=O)OCC)C(C)OC(=O)c1cc(Oc2ccc(C(F)(F)F)cc2Cl)ccc1Cl (stereo not given)	–	–	–	–	–	–	–	–	–	75%	100%	35%	40%	20%	95%	5%	0%	0%
C=C(COC(=O)c1cc(Oc2ccc(C(F)(F)F)cc2Cl)ccc1Cl)C(=O)OC	–	–	–	–	–	–	–	–	–	98%	100%	25%	30%	15%	75%	10%	10%	5%
C=C(COC(=O)c1cc(Oc2ccc(C(F)(F)F)cc2Cl)ccc1Cl)C(=O)OCC	–	–	–	–	–	–	–	–	–	100%	100%	70%	95%	20%	90%	30%	40%	10%
CC/C(=C\C(=O)OC)OC(=O)c1cc(Oc2ccc(C(F)(F)F)cc2Cl)ccc1[N+](=O)[O-]	–	–	–	–	–	–	–	–	–	0%	10%	5%	15%	0%	35%	–	–	–
CCOC(=O)/C=C/COC(=O)c1cc(Oc2ccc(C(F)(F)F)cc2Cl)ccc1Cl	–	–	–	–	–	–	–	–	–	100%	100%	30%	70%	45%	85%	98%	20%	15%
CCOC(=O)/C(C)=C(\C)OC(=O)c1cc(Oc2ccc(C(F)(F)F)cc2Cl)ccc1[N+](=O)[O-]	–	–	–	–	–	–	–	–	–	35%	100%	50%	55%	15%	25%	0%	20%	10%
C=C(COC(=O)c1cc(Oc2ccc(C(F)(F)F)cc2Cl)ccc1Cl)C(=O)OCCC	–	–	–	–	–	–	–	–	–	100%	100%	30%	35%	10%	75%	20%	10%	5%
CCOC(=O)/C(C)=C(\C)OC(=O)c1cc(Oc2ccc(C(F)(F)F)cc2Cl)ccc1Cl	–	–	–	–	–	–	–	–	–	90%	100%	25%	30%	20%	25%	5%	0%	0%
CCOC(=O)/C=C(/OC(=O)c1cc(Oc2ccc(C(F)(F)F)cc2Cl)ccc1[N+](=O)[O-])C(F)(F)F	–	–	–	–	–	–	–	–	–	0%	60%	0%	50%	0%	35%	–	–	–
COCCOC(=O)/C=C(\C)OC(=O)c1cc(Oc2ccc(C(F)(F)F)cc2Cl)ccc1[N+](=O)[O-]	–	–	–	–	–	–	–	–	–	100%	100%	35%	75%	30%	80%	98%	30%	20%
CCOC(=O)/C=C(\C)COC(=O)c1cc(Oc2ccc(C(F)(F)F)cc2Cl)ccc1[N+](=O)[O-]	–	–	–	–	–	–	–	–	–	100%	100%	10%	20%	20%	35%	90%	10%	5%
CCOC(=O)/C=C(\C)OC(=O)c1cc(Oc2ccc(C(F)(F)F)cc2Cl)ccc1[N+](=O)[O-]	–	–	–	–	–	–	–	–	–	85%	100%	90%	98%	40%	60%	10%	80%	10%
